This note sets out measurements from ChEMBL document CHEMBL1158900, “Synthesis and antimitotic/cytotoxic activity of hemiasterlin analogues” (J Nat Prod, 2003).

In assay [1] the test system is MCF7. Put plainly: Antimitotic activity against human MCF7 cells expressing p53 mutant.
For assay [2], the system named is MCF7. The assay is described as follows: Cytotoxicity activity against human MCF7 cells expressing p53 mutant by MTT assay. In kind it is functional, cell-based. In a few lines: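 Human mammary carcinoma MCF-7 cells carrying a dominant-negative mutant p53 tumour suppressor gene (MCF-7 mup53). Cytotoxicity was read out by MTT assay, and the value reported is the IC50 in nM.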
(In general: Formazan colour is commonly taken as a measure of viable cells.)

Some results are limits rather than exact numbers.

Take `CCOC(=O)/C(C)=C/[C@H](C(C)C)N(C)C(=O)[C@@H](NC(=O)[C@@H](NC)C(C)(C)c1ccccc1)C(C)(C)C`: the IC50 (as a rule, the concentration at which inhibition is half-maximal) with MCF7 [1] was 1 nM; in the assay on MCF7 [2], 7 nM.

In the assay with MCF7 [2], `CN[C@H](C(=O)N[C@H](C(=O)N(C)[C@H](/C=C(\C)C(=O)N[C@@H](CCCNC(=N)N)C(=O)O)C(C)C)C(C)(C)C)C(C)(C)c1cn(C)c2ccccc12` [CRIAMIDES A] returned an IC50 of 1000 nM.

Consider `CN[C@H](C(=O)N[C@H](C(=O)N(C)CCCC(=O)O)C(C)(C)C)C(C)(C)c1cn(C)c2ccccc12`, for which the IC50 with MCF7 [1] and in the assay with MCF7 [2] was > 1000 nM throughout.

Consider `CC(=O)N(C)[C@H](C(=O)N[C@H](C(=O)N(C)[C@H](/C=C(\C)C(=O)O)C(C)C)C(C)(C)C)C(C)(C)c1cn(C)c2ccccc12`, for which the IC50 with MCF7 [1] and in the assay with MCF7 [2] was 300 nM each time.

In the assay with MCF7 [1], `CN[C@H](C(=O)N[C@H](C(=O)N(C)[C@H](CC(C)C(=O)O)C(C)C)C(C)(C)C)C(C)(C)c1cn(C)c2ccccc12` (stereo not given in full) yielded an IC50 of 2.5 nM.

As for `CN[C@H](C(=O)N[C@H](C(=O)N(C)[C@@H](/C=C(\C)C(=O)O)C(C)C)C(C)(C)C)C(C)(C)c1cn(C)c2ccccc12`, the IC50 turned out to be 10 nM in the assay on MCF7 [1] and 30 nM with MCF7 [2].

In the case of `CN[C@H](C(=O)N[C@H](C(=O)N(C)[C@@H](C)/C=C(\C)C(=O)O)C(C)(C)C)C(C)(C)c1cn(C)c2ccccc12`, the IC50 in the assay with MCF7 [1] and in the assay on MCF7 [2] was 4 nM throughout.

For the molecule `CN[C@H](C(=O)N[C@H](C(=O)N[C@H](/C=C(\C)C(=O)O)C(C)C)C(C)(C)C)C(C)(C)c1ccccc1`, the IC50 with MCF7 [1] came out at 20 nM; in the assay on MCF7 [2], 15 nM.

`CN[C@H](C(=O)N[C@H](C(=O)N(C)[C@H](C)/C=C(\C)C(=O)O)C(C)(C)C)C(C)(C)c1cn(C)c2ccccc12`: the IC50 with MCF7 [1] was 200 nM; in the assay on MCF7 [2], 40 nM.

`CN[C@@H](Cc1cn(C)c2ccccc12)C(=O)N[C@H](C(=O)N(C)C(C)/C=C(\C)C(=O)O)C(C)(C)C` (stereo not given in full): the figures for the IC50 in the assay on MCF7 [1] and with MCF7 [2] were 1100 nM and 2500 nM, respectively.

As to `CN[C@H](C(=O)N[C@H](C(=O)N(C)[C@H](/C=C(\C)C(=O)O)C(C)C)C(C)(C)C)C(C)(C)c1cn(C)c2ccccc12` [HEMIASTERLIN], the IC50 in the assay on MCF7 [1] and in the assay on MCF7 [2] was 0.3 nM in each case.

As to `CN[C@H](C(=O)N[C@H](C(=O)N(C)[C@H](/C=C(\C)C(=O)OC)C(C)C)C(C)(C)C)C(C)(C)c1ccccc1`, the IC50 was 2 nM with MCF7 [1] and 3 nM in the assay with MCF7 [2].

As to `CN[C@H](C(=O)N[C@H](C(=O)N(C)C/C=C(\C)C(=O)O)C(C)(C)C)C(C)(C)c1cn(C)c2ccccc12`, the IC50 in the assay with MCF7 [1] and in the assay on MCF7 [2] was > 10000 nM throughout.

Regarding `C/C(=C\[C@H](C(C)C)N(C)C(=O)[C@@H](NC(=O)[C@@H](N)Cc1c[nH]c2ccccc12)C(C)(C)C)C(=O)O`, the values for the IC50 in the assay on MCF7 [1] and in the assay on MCF7 [2] were 20 nM and 40 nM, respectively.

In the case of `CC[C@H](NC(=O)[C@@H](NC)C(C)(C)c1cn(C)c2ccccc12)C(=O)N(C)[C@H](/C=C(\C)C(=O)O)C(C)C`, the IC50 in the assay with MCF7 [1] was 0.5 nM; in the assay on MCF7 [2] it was 0.8 nM.

In the case of `C/C(=C\[C@H](C(C)C)N(C)C(=O)[C@@H](NC(=O)[C@@H](N)C(C)(C)c1cn(C)c2ccccc12)C(C)(C)C)C(=O)O`, the IC50 worked out at 30 nM with MCF7 [1] and 50 nM in the assay with MCF7 [2].

Regarding `C/C(=C\[C@H](C(C)C)N(C)C(=O)[C@@H](NC(=O)C(C)(C)C)C(C)(C)C)C(=O)O`, the IC50 in the assay on MCF7 [1] and in the assay on MCF7 [2] was > 10000 nM throughout.

In the case of `CN[C@H](C(=O)N[C@H](C(=O)N(C)[C@H](/C=C(\C)C(=O)O)C(C)C)C(C)C)C(C)(C)c1c[nH]c2ccccc12` [HEMIASTERLINS B], the IC50 came to 200 nM with MCF7 [1] and 7 nM with MCF7 [2].

As to `CN[C@@H](Cc1cn(C)c2ccccc12)C(=O)N[C@H](C(=O)N(C)[C@H](/C=C(\C)C(=O)O)C(C)C)C(C)(C)C`, the IC50 came to 300 nM in the assay with MCF7 [1] and 60 nM in the assay with MCF7 [2].

As to `CN[C@H](C(=O)N[C@H](C(=O)N(C)[C@H](/C=C(\C)C(=O)OC)C(C)C)C(C)(C)C)C(C)(C)c1cn(C)c2ccccc12` [HEMIASTERLIN METHYL ESTER], the IC50 in the assay on MCF7 [1] and in the assay with MCF7 [2] was 0.5 nM in each case.

In the case of `CN[C@H](C(=O)N[C@H](C(=O)N(C)[C@H](/C=C(\C)C(=O)O)C(C)C)C(C)(C)C)C(C)C`, the IC50 worked out at 120 nM in the assay on MCF7 [1] and 150 nM in the assay on MCF7 [2].

Take `CN[C@H](C(=O)N[C@H](C(=O)N(C)[C@H](/C=C(\C)C(=O)O)C(C)C)C(C)(C)C)C(C)(C)c1ccccc1` [TALTOBULIN]: the IC50 turned out to be 0.09 nM in the assay with MCF7 [1] and 0.08 nM in the assay on MCF7 [2].

Turning to `CN[C@H](C(=O)N[C@H](C(=O)N(C)[C@H](/C=C(\C)C(=O)O)C(C)C)C(C)(C)C)C(C)(C)C`, the IC50 with MCF7 [1] and with MCF7 [2] was 6 nM throughout.

As to `CN[C@@H](Cc1ccccc1)C(=O)N[C@H](C(=O)N(C)[C@H](/C=C(\C)C(=O)O)C(C)C)C(C)(C)C`, the IC50 turned out to be 5000 nM in the assay on MCF7 [1] and 4000 nM with MCF7 [2].

As to `C/C(=C\[C@H](C(C)C)N(C)C(=O)[C@@H](NC(=O)[C@H](C(C)(C)c1cn(C)c2ccccc12)[N+](C)(C)C)C(C)(C)C)C(=O)O`, the IC50 in the assay on MCF7 [1] and in the assay on MCF7 [2] was > 1000 nM in each case.

For the molecule `CN[C@H](C(=O)N[C@H](C(=O)N[C@H](/C=C(\C)C(=O)O)C(C)C)C(C)(C)C)C(C)(C)C`, the figures for the IC50 in the assay with MCF7 [1] and in the assay with MCF7 [2] were > 10000 nM and 1600 nM, respectively.

Consider `CN[C@H](C(=O)N[C@H](C(=O)N[C@H](/C=C(\C)C(=O)O)C(C)C)C(C)(C)C)C(C)(C)c1cn(C)c2ccccc12`, for which the IC50 in the assay on MCF7 [1] worked out at 0.15 nM; in the assay with MCF7 [2], 0.25 nM.

For `CN[C@H](C(=O)N[C@H](C(=O)N(C)[C@H](/C=C(\C)C(=O)O)C(C)C)C(C)(C)C)C(C)(C)c1c[nH]c2ccccc12` [HEMIASTERLINS A], the IC50 in the assay on MCF7 [1] and with MCF7 [2] was 2 nM each time.

As to `CN[C@@H](C(=O)N[C@H](C(=O)N(C)[C@H](/C=C(\C)C(=O)O)C(C)C)C(C)(C)C)C(C)(C)c1ccccc1`, the IC50 came out at 10 nM in the assay with MCF7 [1] and 25 nM with MCF7 [2].

Turning to `CN[C@H](C(=O)N[C@H](C(=O)N(C)[C@H](/C=C(\C)C(=O)O)C(C)C)C(C)C)C(C)(C)c1cn(C)c2ccccc12`, the IC50 in the assay with MCF7 [1] came to 0.5 nM; with MCF7 [2] it was 0.8 nM.

Regarding `CN[C@@H](Cc1cn(C)c2ccccc12)C(=O)N[C@H](C(=O)N(C)C/C=C(\C)C(=O)O)C(C)(C)C`, the IC50 with MCF7 [1] and with MCF7 [2] was > 10000 nM in each case.
